Calls of active or inactive are those of the source. The rule behind the calls is not given here.
Experiments:
Tobacco mosaic virus [1] = assay: Antiviral activity against Tobacco mosaic virus strain U1 (TMV) infected Nicotiana tabacum cv. K326 leaves assessed as decrease in Tobacco mosaic virus coat protein level at 20 uM at 25 degC treated at 6 hr after viral inoculation measured after 48 hr by leaf disk method/western blot analysis; assay type: functional, organism-based
Procedure, shortened: (§1)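 N. tabacum cv. K326 leaves (5-6-leaf stage) mechanically inoculated with TMV (32 μg/mL in 0.01 M PBS). After 6 h, 1 cm disks without major veins were cut and floated on compound solution, with DMSO negative control and ningnanmycin positive control, at 25 °C for 48 h. Coat protein was then detected by SDS-PAGE and Western blot with polyclonal anti-TMV antibody and AP-conjugated anti-rabbit IgG using NBT/BCIP; samples run in duplicate.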

Tobacco mosaic virus [2] = assay: (§2) In vivo antiviral activity against Tobacco mosaic virus strain U1 (TMV) infected left side of Nicotiana glutinosa leaves assessed as decrease in local lesion numbers at 20 uM co-incubated with virus for 30 min before inoculation onto leaves measured at 3-4 days after viral challenge by half-leaf method; assay type: functional
Procedure, shortened: (§3)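 Half-leaf test on N. glutinosa at the 5-6-leaf stage. Compound was dissolved in DMSO, diluted in water and mixed with TMV (32 μg/mL in 0.01 M PBS) for 30 min, then rubbed onto the left half-leaf; the right half received virus plus DMSO. Local lesions were counted after 3-4 days, with three repetitions. Inhibition % = (C−T)/C×100 using mean lesion counts. IC50 was taken from a 1.25-20 μM series.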

Tobacco mosaic virus [3] = assay: Antiviral activity against Tobacco mosaic virus strain U1 (TMV) infected Nicotiana glutinosa leaves assessed as protective effect by decrease in local lesion number at 20 uM treated 6 hr prior to viral inoculation measured at 3-4 days after viral challenge; assay type: functional
Procedure, shortened: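 N. glutinosa plants pretreated with compound solutions (DMSO diluted in distilled water) or DMSO solution for 6 h, then inoculated with TMV and kept in an insect-free greenhouse 3-4 days until local lesions were visible; inhibition rate calculated from local lesion counts.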

Tobacco mosaic virus [4] = assay: Antiviral activity against Tobacco mosaic virus strain U1 (TMV) infected Nicotiana tabacum cv. K326 leaves assessed as decrease in Tobacco mosaic virus coat protein level at 25 degC treated at 6 hr after viral inoculation measured after 48 hr by leaf disk method/western blot analysis; assay type: functional, organism-based; procedure, shortened: as §1
Tobacco mosaic virus [5] = assay: as §2, with “1.25” for “20”; assay type: functional; procedure, shortened: as §3
Tobacco mosaic virus [6] = assay: as §2, with “5” for “20”; assay type: functional; procedure, shortened: as §3
Tobacco mosaic virus [7] = assay: as §2, with “2.5” for “20”; assay type: functional; procedure, shortened: as §3
Tobacco mosaic virus [8] = assay: In vivo antiviral activity against Tobacco mosaic virus strain U1 (TMV) infected left side of Nicotiana glutinosa leaves assessed as decrease in local lesion numbers co-incubated with virus for 30 min before inoculation onto leaves measured at 3-4 days after viral challenge by half-leaf method; assay type: functional, organism-based; procedure, shortened: as §3
Tobacco mosaic virus [9] = assay: as §2, with “10” for “20”; assay type: functional; procedure, shortened: as §3
Tobacco mosaic virus [10] = assay: Ratio of ningnamycin IC50 to compound IC50 for Tobacco mosaic virus strain U1 (TMV) infected left side of Nicotiana glutinosa leaves by half-leaf method; assay type: functional
Procedure, shortened: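 Ratio of IC50 values from the half-leaf N. glutinosa lesion assay, with ningnanmycin as the reference compound. Virus (32 μg/mL) was premixed with compound for 30 min before inoculation, and lesions were counted after 3-4 days.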

IC50 (Tobacco mosaic virus [8]) [µM]	SMILES	inhibition (Tobacco mosaic virus [1])	inhibition in vivo at 20 µM (Tobacco mosaic virus [2]) [%]	inhibition at 20 µM (Tobacco mosaic virus [3]) [%]	inhibition (Tobacco mosaic virus [4])	inhibition in vivo at 1.25 µM (Tobacco mosaic virus [5]) [%]	inhibition in vivo at 5 µM (Tobacco mosaic virus [6]) [%]	inhibition in vivo at 2.5 µM (Tobacco mosaic virus [7]) [%]	inhibition in vivo at 10 µM (Tobacco mosaic virus [9]) [%]	Ratio IC50 (Tobacco mosaic virus [10])
	COC(=O)[C@]12OC[C@]34[C@H]([C@@H](O)[C@@H]1O)[C@@]1(C)C=C(O[C@@H]5O[C@H](CO)[C@@H](O)[C@H](O)[C@H]5O)C(=O)[C@@H](C)[C@@H]1C[C@H]3OC(=O)[C@H](OC(C)=O)[C@@H]24 [YADANZIOSIDE F]	Active	31.1							
3.42	COC(=O)[C@]12OC[C@]34[C@H]([C@@H](O)[C@@H]1O)[C@@]1(C)CC(=O)C(O)=C(C)[C@@H]1C[C@H]3OC(=O)[C@H](OC(=O)C=C(C)C)[C@@H]24 [BRUSATOL]	Active	88.9	77.5	Dose-dependent effect	20	64.7	48.8	71.5	34
	CNCC(=O)N[C@@H](CO)C(=O)N[C@H]1[C@H](O)[C@@H](O)[C@H](n2ccc(N)nc2=O)O[C@@H]1C(N)=O [NINGNANMYCIN]		25.3			28	46.6	37.9	67.5	
	COC(=O)[C@]12OC[C@]34[C@H]([C@@H](O)[C@@H]1O)[C@@]1(C)CC(=O)[C@H](O)[C@@H](C)[C@@H]1C[C@H]3OC(=O)[C@H](OC(=O)/C=C(\C)C(C)(C)OC(C)=O)[C@@H]24 [JAVANICOLIDE F]		52.1							
3.47	COC(=O)[C@@]12OC[C@]34[C@H]([C@@H](O)[C@@H]1O)[C@@]1(C)CC(=O)C(O)=C(C)[C@@H]1C[C@H]3OC(=O)[C@H](OC(C)=O)[C@@H]24 [BRUCEINE B]	Active	88.9	86.3		20.5	65.2	40.6	81.5	
5.66	COC(=O)[C@]12OC[C@]34[C@H]([C@@H](O)[C@@H]1O)[C@@]1(C)[C@H](O)[C@@H](O)C=C(C)[C@@H]1C[C@H]3OC(=O)[C@H](OC(C)=O)[C@@H]24 [YADANZIOSIDE D]	Active	70.8			21.4	48.4	38.5	59.2	
	COC(=O)[C@]12OC[C@]34[C@H]([C@@H](O)[C@@H]1O)[C@@]1(C)C=C(O[C@@H]5O[C@H](CO)[C@@H](O)[C@H](O)[C@H]5O)C(=O)[C@@H](C)[C@@H]1C[C@H]3OC(=O)[C@H](OC(=O)/C=C(\C)C(C)(C)OC(C)=O)[C@@H]24 [Yadanzioside G]	Active	33.7							
	CC1=C[C@H](O[C@@H]2O[C@H](CO)[C@@H](O)[C@H](O)[C@H]2O)[C@@H](O)[C@]2(C)[C@H]3[C@@H](O)[C@H](O)[C@]4(C)OC[C@@]35[C@@H](C[C@@H]12)OC(=O)[C@H](O)[C@]54O [YADANZIGAN]	Active	30.6							
	COC(=O)[C@@]12OC[C@]34[C@H]([C@@H](O)[C@@H]1O)[C@@]1(C)C=C(O[C@@H]5O[C@H](CO)[C@@H](O)[C@H](O)[C@H]5O)C(=O)[C@@H](C)[C@@H]1C[C@H]3OC(=O)[C@H](OC(=O)C=C(C)C)[C@@H]24 [BRUCEOSIDE A]	Active	24.1							
4.22	COC(=O)[C@]12OC[C@]34[C@H]([C@@H](O)[C@@H]1O)[C@@]1(C)CC(=O)C(O[C@@H]5O[C@H](CO)[C@@H](O)[C@H](O)[C@H]5O)=C(C)[C@@H]1C[C@H]3OC(=O)[C@H](OC(C)=O)[C@@H]24 [YADANZIOSIDE I]	Active	81.5			26.1	54.9	35.4	67.9	
	COC1=C[C@@H](C)[C@@H]2C[C@H]3OC(=O)C[C@H]4[C@@H](C)[C@H](OC)[C@@H](O)[C@H]([C@@]2(C)C1=O)[C@@]34C	inactive								
4.86	COC(=O)[C@]12OC[C@]34[C@H]([C@@H](O)[C@@H]1O)[C@@]1(C)CC(=O)C(O[C@@H]5O[C@H](CO)[C@@H](O)[C@H](O)[C@H]5O)=C(C)[C@@H]1C[C@H]3OC(=O)[C@H](OC(=O)/C=C(\C)C(C)(C)O)[C@@H]24 [Yadanzioside L]	Active	73.8	54.4		20	53.3	35	64.3	
	COC(=O)[C@]12OC[C@@]34[C@@H](CC5=C(C)C(=O)C(O)=C[C@]5(C)[C@H]3[C@@H](O)[C@@H]1O)OC(=O)[C@H](OC(C)=O)[C@@H]24 [DEDYDROBRUCEINE B]	Active	59.1							
	CC1=C[C@H](O)[C@@H](O)[C@]2(C)[C@H]3[C@@H](O)[C@H](O)[C@@]4(C)OC[C@@]35[C@@H](C[C@@H]12)OC(=O)[C@H](O)[C@]54O [BRUCEINE E]	Active	28.7							
	COC(=O)[C@]12OC[C@]34[C@H]([C@@H](O)[C@@H]1O)[C@@]1(C)CC(=O)[C@H](O)[C@@H](C)[C@@H]1C[C@H]3OC(=O)[C@H](OC(=O)C=C(C)C)[C@@H]24 [JAVANICOLIDES E]		52							
4.64	COC(=O)[C@]12OC[C@]34[C@H]([C@@H](O)[C@@H]1O)[C@@]1(C)CC(=O)C(O[C@@H]5O[C@H](CO)[C@@H](O)[C@H](O)[C@H]5O)=C(C)[C@@H]1C[C@H]3OC(=O)[C@H](OC(=O)C=C(C)C)[C@@H]24 [Bruceoside-B]	Active	78.4	90.2		21.4	53.8	31.7	66.7	

SMILES	IC50 (Tobacco mosaic virus [8]) [µM]	inhibition (Tobacco mosaic virus [1])	inhibition in vivo at 20 µM (Tobacco mosaic virus [2]) [%]	inhibition at 20 µM (Tobacco mosaic virus [3]) [%]	inhibition (Tobacco mosaic virus [4])	inhibition in vivo at 1.25 µM (Tobacco mosaic virus [5]) [%]	inhibition in vivo at 5 µM (Tobacco mosaic virus [6]) [%]	inhibition in vivo at 2.5 µM (Tobacco mosaic virus [7]) [%]	inhibition in vivo at 10 µM (Tobacco mosaic virus [9]) [%]	Ratio IC50 (Tobacco mosaic virus [10])
CC1=CC(=O)[C@@H](O)[C@]2(C)[C@H]3[C@@H](O)[C@H](O)[C@]4(CO)OC[C@@]35[C@@H](C[C@@H]12)OC(=O)[C@H](O)[C@]54O [YADANZIOLIDE A]	5.5	Active	75			22.4	46.1	39.2	58.7	
CC1=CC(=O)[C@@H](O)[C@]2(C)[C@H]3[C@@H](O)[C@H](O)[C@]4(C)OC[C@@]35[C@@H](C[C@@H]12)OC(=O)[C@H](O)[C@]54O [BRUCEINE D]	5.29	Active	78.6	72.2		21.4	47.9	29.1	66.7	
